Source: ChEMBL document CHEMBL1681770, “CD22-antagonists with nanomolar potency: the synergistic effect of hydrophobic groups at C-2 and C-9 of sialic acid scaffold” (Bioorg Med Chem, 2011)

What was measured:
[1] = molecular target: T1, Myelin-associated glycoprotein (Homo sapiens, UniProt P20916); test: Inhibition of human MAG after 1 hr by competitive ELISA; conditions: in the assay text read “after 30 min” for “after 1 hr”
T1 sequence (P20916 whole entry): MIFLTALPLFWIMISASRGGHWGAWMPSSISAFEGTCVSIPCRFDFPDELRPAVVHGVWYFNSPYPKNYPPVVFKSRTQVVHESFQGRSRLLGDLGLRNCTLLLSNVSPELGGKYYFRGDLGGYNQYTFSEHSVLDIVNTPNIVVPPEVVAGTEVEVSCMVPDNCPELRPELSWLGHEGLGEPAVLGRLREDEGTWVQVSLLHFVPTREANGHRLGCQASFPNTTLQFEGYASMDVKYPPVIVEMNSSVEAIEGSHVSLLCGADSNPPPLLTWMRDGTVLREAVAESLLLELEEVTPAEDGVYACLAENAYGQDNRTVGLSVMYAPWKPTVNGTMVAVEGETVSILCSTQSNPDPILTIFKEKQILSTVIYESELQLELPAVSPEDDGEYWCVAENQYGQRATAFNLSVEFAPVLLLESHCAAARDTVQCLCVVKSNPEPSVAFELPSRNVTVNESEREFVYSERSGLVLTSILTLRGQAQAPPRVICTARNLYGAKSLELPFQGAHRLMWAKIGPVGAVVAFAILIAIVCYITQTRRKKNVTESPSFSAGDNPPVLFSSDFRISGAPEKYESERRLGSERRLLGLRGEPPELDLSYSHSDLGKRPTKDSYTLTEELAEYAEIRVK
Method in brief: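 Neutravidin plates as for hCD22, with biotinylated Siaα2-3LacNAc-PAA (0.33 μM) bound 1 h at RT. MAG-Fc (~0.12 μg/ml) was pretreated with V. cholerae sialidase (0.4 mU/ml) 45 min, stopped with 1 mM EDTA, then complexed 45 min with goat anti-human IgG F(ab')2 (0.05 μg/mL) and HRP anti-goat F(ab')2 (0.0167 μg/mL). Complex was diluted 3:2, bound with inhibitor 30 min at 37°C, and read by TMB at OD450.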

[2] = molecular target: T2, B-cell receptor CD22 (Mus musculus) (UniProt P35329); test: Ratio of IC50 for 9-(4'-hydroxy-4-biphenyl)acetamido-9-deoxy-Neu5Gca2-6GalOMP to IC50 for compound at mouse CD22
T2 sequence (whole entry): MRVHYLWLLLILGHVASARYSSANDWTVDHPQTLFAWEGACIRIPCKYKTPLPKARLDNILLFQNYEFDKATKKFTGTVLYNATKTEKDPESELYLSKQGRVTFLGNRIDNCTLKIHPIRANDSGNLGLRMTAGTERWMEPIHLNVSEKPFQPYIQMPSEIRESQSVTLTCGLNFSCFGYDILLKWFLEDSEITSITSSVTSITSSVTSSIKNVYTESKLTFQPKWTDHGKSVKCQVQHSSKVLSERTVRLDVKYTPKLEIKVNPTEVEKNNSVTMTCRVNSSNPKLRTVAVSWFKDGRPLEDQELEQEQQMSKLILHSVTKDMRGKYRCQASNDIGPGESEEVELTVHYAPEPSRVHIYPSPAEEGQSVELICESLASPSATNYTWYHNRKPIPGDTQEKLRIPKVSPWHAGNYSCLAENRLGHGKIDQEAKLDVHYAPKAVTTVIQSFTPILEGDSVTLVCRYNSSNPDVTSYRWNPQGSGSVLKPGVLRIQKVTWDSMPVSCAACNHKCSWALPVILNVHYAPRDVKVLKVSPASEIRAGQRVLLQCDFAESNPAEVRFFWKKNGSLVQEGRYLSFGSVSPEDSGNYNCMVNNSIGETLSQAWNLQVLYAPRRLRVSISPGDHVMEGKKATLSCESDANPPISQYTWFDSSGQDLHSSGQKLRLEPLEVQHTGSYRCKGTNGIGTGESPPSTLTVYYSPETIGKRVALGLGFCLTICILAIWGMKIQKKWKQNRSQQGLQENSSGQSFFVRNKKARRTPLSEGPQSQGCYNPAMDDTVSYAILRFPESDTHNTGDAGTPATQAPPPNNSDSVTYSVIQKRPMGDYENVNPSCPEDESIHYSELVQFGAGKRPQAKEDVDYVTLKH
Method in brief: (§1)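 Relative inhibitory potency (rIP) = IC50 of the 9-biphenylacetamido Neu5Gcα2-6GalOMP reference divided by IC50 of the test sialoside, each IC50 taken from the competition ELISA for the respective CD22 species. Values above 1.0 mean tighter binding than the reference.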

[3] = organism: Homo sapiens; test: Selectivity ratio of IC50 for human MAG to IC50 for human CD22
[4] = molecular target: B-cell receptor CD22 (Homo sapiens) (UniProt P20273); test: Ratio of IC50 for 9-(4'-hydroxy-4-biphenyl)acetamido-9-deoxy-Neu5Gca2-6GalOMP to IC50 for compound at human CD22; method in brief: as §1
[5] = molecular target: T3, B-cell receptor CD22 (Mus musculus, UniProt P35329); test: Antagonist activity at mouse CD22 after 1 hr by competitive ELISA; format: functional
T3 sequence (P35329 whole entry): T2 sequence (whole entry)
Method in brief: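 Competition ELISA. Wells coated overnight with streptavidin (40 μg/mL in 50 mM NaHCO3, pH 8.5), then loaded 1 h with biotinylated sialoside probe (4 μg/mL in PBS) and blocked 3 h with 0.5% BSA/PBS. Graded inhibitor concentrations were incubated 1 h with 0.5 μg CD22Fc. After PBS/0.05% Tween 20 washes, bound Fc was detected with alkaline phosphatase anti-human IgG Fc. Triplicates, mean ± SD.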

[6] = molecular target: T4, B-cell receptor CD22 (Homo sapiens, UniProt P20273); test: Antagonist activity at human CD22 after 1 hr by competitive ELISA; format: functional
T4 sequence (P20273 whole entry): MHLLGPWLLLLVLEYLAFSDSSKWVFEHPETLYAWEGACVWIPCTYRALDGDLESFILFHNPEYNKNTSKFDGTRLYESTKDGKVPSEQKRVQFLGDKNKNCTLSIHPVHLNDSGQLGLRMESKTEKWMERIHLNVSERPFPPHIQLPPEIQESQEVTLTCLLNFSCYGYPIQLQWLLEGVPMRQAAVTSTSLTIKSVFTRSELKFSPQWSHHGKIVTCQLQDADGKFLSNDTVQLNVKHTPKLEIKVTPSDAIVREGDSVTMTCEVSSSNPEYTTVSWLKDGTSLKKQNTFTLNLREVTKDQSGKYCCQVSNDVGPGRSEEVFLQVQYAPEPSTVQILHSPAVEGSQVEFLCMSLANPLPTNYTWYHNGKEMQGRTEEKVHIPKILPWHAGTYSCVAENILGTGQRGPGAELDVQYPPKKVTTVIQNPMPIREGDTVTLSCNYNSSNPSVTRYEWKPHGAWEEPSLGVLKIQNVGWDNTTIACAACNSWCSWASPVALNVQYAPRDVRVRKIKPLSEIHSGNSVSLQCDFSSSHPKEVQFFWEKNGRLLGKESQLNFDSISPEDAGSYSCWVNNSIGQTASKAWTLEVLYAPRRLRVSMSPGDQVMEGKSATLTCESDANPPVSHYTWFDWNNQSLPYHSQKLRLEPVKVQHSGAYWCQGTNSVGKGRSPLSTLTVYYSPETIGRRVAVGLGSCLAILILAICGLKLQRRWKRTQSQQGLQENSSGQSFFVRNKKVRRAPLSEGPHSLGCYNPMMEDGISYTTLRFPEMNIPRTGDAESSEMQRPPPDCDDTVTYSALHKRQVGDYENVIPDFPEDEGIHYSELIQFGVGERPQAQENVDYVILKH
Method in brief: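 Neutravidin-precoated plates (1 μg/well, overnight, 4°C) were blocked with 0.5% BSA in HBSS for 30 min at 37°C. Biotinylated Siaα2-6LacNAc-PAA (0.625 μg/mL) was bound 1 h at RT. Inhibitor and precomplexed hCD22-Fc/goat anti-human IgG F(ab')2 were added and bound 30 min at 37°C. After HBSS washes: TMB, H2SO4 stop, OD450. Triplicates, mean ± SD.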

[7] = molecular target: T1, Myelin-associated glycoprotein; test: Inhibition of human MAG after 30 min by competitive ELISA

| SMILES | IC50 [1] [µM] | Ratio IC50 [2] | Ratio IC50 [3] | Ratio IC50 [4] | IC50 [5] [µM] | IC50 [6] [µM] | IC50 [7] [µM] |
| --- | --- | --- | --- | --- | --- | --- | --- |
| O=C(CO)N[C@H]1[C@H]([C@H](O)[C@H](O)CNCc2ccc(-c3ccc(O)cc3)cc2)O[C@@](OCc2ccccc2)(C(=O)O)C[C@@H]1O | 9.27 | 1.2 | 3.4 | 0.6 | 5.03 | 0.82 | – |
| O=C(Cc1ccc(-c2ccc(O)cc2)cc1)NC[C@@H](O)[C@@H](O)[C@@H]1O[C@@](OCc2ccc(-c3ccccc3)cc2)(C(=O)O)C[C@H](O)[C@H]1NC(=O)CO | – | 20.2 | 432 | 12 | 0.19 | 0.07 | 164 |
| O=C(CO)N[C@H]1[C@H]([C@H](O)[C@H](O)CNCc2ccc(-c3ccc(O)cc3)cc2)O[C@@](OCc2ccc(-c3ccccc3)cc2)(C(=O)O)C[C@@H]1O | – | 0.3 | 7.4 | 0.5 | 23.3 | 1.12 | 16.6 |
| O=C(Cc1ccc(-c2ccc(F)cc2)cc1)NC[C@@H](O)[C@@H](O)[C@@H]1O[C@@](OCc2ccccc2)(C(=O)O)C[C@H](O)[C@H]1NC(=O)CO | – | 0.77 | – | – | 5 | – | – |

Second part, the compound after the results:

| IC50 [1] [µM] | Ratio IC50 [2] | Ratio IC50 [3] | Ratio IC50 [4] | IC50 [5] [µM] | IC50 [6] [µM] | IC50 [7] [µM] | SMILES |
| --- | --- | --- | --- | --- | --- | --- | --- |
| 37.4 | 1 | 11.4 | 1 | 6.43 | 0.53 | – | COc1ccc(O[C@@H]2O[C@H](CO[C@]3(C(=O)O)C[C@H](O)[C@@H](NC(=O)CO)[C@H]([C@H](O)[C@H](O)CNCc4ccc(-c5ccc(O)cc5)cc4)O3)[C@H](O)[C@H](O)[C@H]2O)cc1 |
| – | 38.4 | 712 | 7 | 0.1 | 0.13 | 171 | O=C(Cc1ccc(-c2ccc(O)cc2)cc1)NC[C@@H](O)[C@@H](O)[C@@H]1O[C@@](OCc2ccccc2)(C(=O)O)C[C@H](O)[C@H]1NC(=O)CO |
| – | – | 41.5 | – | 3.84 | – | 136 | COc1ccc(O[C@@H]2O[C@H](CO[C@]3(C(=O)O)C[C@H](O)[C@@H](NC(=O)CO)[C@H]([C@H](O)[C@H](O)CNC(=O)Cc4ccc(-c5ccc(O)cc5)cc4)O3)[C@H](O)[C@H](O)[C@H]2O)cc1 |
